Published values of several laboratories.
Method: competition with immobilised ligand
RPS6KA5 C-terminal kinase domain: Ribosomal protein S6 kinase alpha-5, C-terminal kinase domain (RPS6KA5, Homo sapiens, UniProt O75582)
RPS6KA5 N-terminal kinase domain: Ribosomal protein S6 kinase alpha-5, N-terminal kinase domain (RPS6KA5, Homo sapiens, UniProt O75582)

O=C(NCCCN1CCOCC1)c1ccc(Nc2nccc(-c3cc4ccccc4s3)n2)cc1 — remaining binding (RPS6KA5 C-terminal kinase domain; binding; 1 µM): 100%
O=c1nc(-c2ccccn2)sc2ccccc12 — remaining binding (RPS6KA5 C-terminal kinase domain; binding; 1 µM): 88%
O=C(c1ccc(Nc2ncc(Cl)c(-c3cc4ccccc4s3)n2)cc1)N1CCC(N2CCCC2)CC1 — remaining binding (RPS6KA5 C-terminal kinase domain; binding; 1 µM): 54%
Cc1cnn2ncc(-c3ccnc(N(C)C)n3)c2c1 — remaining binding (RPS6KA5 N-terminal kinase domain; binding; 1 µM): 100%
COc1cnc(Nc2cccc(S(N)(=O)=O)c2)nc1N1CCN(c2ccccc2)C(=O)C1 — remaining binding (RPS6KA5 N-terminal kinase domain; binding; 1 µM): 99%
O=C(Nc1c[nH]nc1C(=O)NC1CCNCC1)c1cc(F)cc(F)c1 — remaining binding (RPS6KA5 C-terminal kinase domain; binding; 1 µM): 100%
CN(C)C(=O)Cn1cc(-c2nc([C@@](C)(c3ccc(-c4cnc(N)nc4)cc3)C3CC3)no2)cn1 — remaining binding (RPS6KA5 C-terminal kinase domain; cell-free assay; 1 µM): 92%
CCN1CCN(Cc2ccc(C(=O)Nc3ccc(C)c(Oc4ccc5c(c4)CC(=O)N5)c3)cc2C(F)(F)F)CC1 — remaining binding (RPS6KA5 N-terminal kinase domain; binding; 1 µM): 100%
Cc1cnc(Nc2ccc(C(=O)N3CCC(N4CCCC4)CC3)cc2)nc1-c1cc2ccccc2s1 — remaining binding (RPS6KA5 N-terminal kinase domain; binding; 1 µM): 100%
CCC(=O)N[C@H]1CC[C@@H](C(=O)N(C)c2ccc(-c3nc4ccccc4o3)cc2)C1 — remaining binding (RPS6KA5 C-terminal kinase domain; cell-free assay; 1 µM): 68%
COc1ccnn2ncc(-c3ccnc(N(C)C)n3)c12 — remaining binding (RPS6KA5 C-terminal kinase domain; binding; 1 µM): 100%
CNC(=O)[C@@H]1CC[C@@H](n2c(-c3ccc4cnccc4c3)nc3ccc(C(=O)NCc4cccc(C(N)=O)c4)cc32)C1 — remaining binding (RPS6KA5 C-terminal kinase domain; binding; 1 µM): 100%
O=C(NCC1CCOCC1)c1n[nH]cc1NC(=O)c1c(F)cccc1F — remaining binding (RPS6KA5 N-terminal kinase domain; binding; 1 µM): 79%
COc1cnc(Nc2cccc(S(N)(=O)=O)c2)nc1N1CCN(c2ccccc2)CC1 — remaining binding (RPS6KA5 N-terminal kinase domain; binding; 1 µM): 92%
O=C(c1ccc(Nc2ncc(Cl)c(-c3ccc(Cl)s3)n2)cc1)N1CCC(N2CCCC2)CC1 — remaining binding (RPS6KA5 C-terminal kinase domain; binding; 1 µM): 48%
Nc1ncc2c(n1)-c1c([nH]c3ccc(C#CC4CC4)cc13)CCCC2 — remaining binding (RPS6KA5 C-terminal kinase domain; binding; 1 µM): 100%
c1ccc(N2CCN(Cc3nc4ccccc4[nH]3)CC2)nc1 — remaining binding (RPS6KA5 C-terminal kinase domain; binding; 1 µM): 100%
N[C@H]1CCN(c2nccc(-c3cnn4ncccc34)n2)C1 — remaining binding (RPS6KA5 N-terminal kinase domain; binding; 1 µM): 100%
Cn1nc(C(=O)NCc2ccc(C(=O)O)cc2)cc1-c1ccc2[nH]ccc2c1 — remaining binding (RPS6KA5 N-terminal kinase domain; cell-free assay; 0.1 µM): 76%
O=C(NCCCN1CCOCC1)c1ccc(Nc2ncc(Cl)c(-c3ccc(Cl)s3)n2)cc1 — remaining binding (RPS6KA5 N-terminal kinase domain; binding; 1 µM): 100%
C[C@@H](c1ccc(-n2cnc3c(N)ncnc32)cc1)N1CCc2nn(C)c(Cc3ccccc3)c2C1=O — remaining binding (RPS6KA5 C-terminal kinase domain; binding; 0.1 µM): 92%
Cc1noc([C@H]2C[C@@H](c3ccc(C(F)(F)F)cc3)CN(C(=O)N3CCS(=O)(=O)C3)C2)n1 — remaining binding (RPS6KA5 C-terminal kinase domain; cell-free assay; 1 µM): 100%
CN(C)c1nccc(-c2cnn3ncccc23)n1 — remaining binding (RPS6KA5 C-terminal kinase domain; binding; 1 µM): 98%
C[C@H](c1ccnc(Nc2nc3ccc(-c4cc(N(C)C)ncn4)cc3[nH]2)c1)N1CCN(C(=O)CC(F)(F)F)CC1 — remaining binding (RPS6KA5 C-terminal kinase domain; cell-free assay; 0.1 µM): 61%
O=C(c1ccc(Nc2nccc(-c3cc4ccccc4s3)n2)cc1)N1CCC(N2CCCC2)CC1 — remaining binding (RPS6KA5 C-terminal kinase domain; binding; 1 µM): 86%
CN(CCCC(F)(F)F)c1nccc(-c2cnn3ncccc23)n1 — remaining binding (RPS6KA5 C-terminal kinase domain; binding; 1 µM): 100%
COc1ncc2cc3ccccc3nc2c1C#N — remaining binding (RPS6KA5 C-terminal kinase domain; cell-free assay; 5 µM): 88%
CN(C)c1ncc(F)c(-c2cnn3ncccc23)n1 — remaining binding (RPS6KA5 N-terminal kinase domain; binding; 1 µM): 98%
c1cncc(-c2cccc(Nc3nccc(NC4CCCCC4)n3)c2)c1 — remaining binding (RPS6KA5 N-terminal kinase domain; binding; 10 µM): 100%
F[C@@H]1CCN(c2nccc(-c3cnn4ncccc34)n2)C1 — remaining binding (RPS6KA5 C-terminal kinase domain; binding; 1 µM): 73%
O=C(O)[C@@H]1[C@@H](Cn2nnc3ccccc3c2=O)CC[C@H]1C(=O)c1ccc(OCCC2CCOCC2)cc1 — remaining binding (RPS6KA5 C-terminal kinase domain; cell-free assay; 1 µM): 100%
C=CC(=O)N1CCC(C(=O)NCC(=O)N2CCN(c3nc(-c4cnc(N)nc4C(F)F)nc(N4CCOCC4)n3)CC2)CC1 — remaining binding (RPS6KA5 N-terminal kinase domain; binding; 1 µM): 100%
